Published values from different studies.
Protocols differ between the studies behind these lines.
Organism: Enterobacter cloacae
Observed: microbial growth

| Compound | assay | test system | MIC |
| --- | --- | --- | --- |
| O=C(Nc1ccc2c(c1)OC(F)(F)O2)Nc1ccc(Cl)c(C(F)(F)F)c1 |  | DSM30054 | > 100 µM |
| CO[C@@H](C(N)=O)[C@H](NC(=O)c1ccc(NC(=O)c2ccc(C#N)cc2)cc1)C(=O)Nc1ccc(C(=O)Nc2ccc(C(=O)Nc3ccc(C(=O)O)cc3)c(O)c2OC(C)C)cc1 |  | DSM30054 | > 64 µg/mL |
| C[C@@H](O)[C@H]1C(=O)N2C(C(=O)O)=C(S[C@@H]3CN[C@H](C(=O)N(C)C)C3)[C@H](C)[C@H]12 |  |  | 1.3 µM |
| CNC(=O)c1cc(Oc2ccc(NC(=O)Nc3ccc(Cl)c(C(F)(F)F)c3)cc2)ccn1 |  | DSM30054 | > 100 µM |
| C/C(=C\c1ccc(C#N)cc1)C(=O)Nc1ccc(C(=O)N[C@@H](CC(N)=O)C(=O)Nc2ccc(C(=O)Nc3ccc(C(=O)Nc4ccc(C(=O)O)cc4)c(O)c3OC(C)C)cc2)cc1 |  | DSM30054 | > 64 µg/mL |
| CN(C)[C@@H]1C(O)=C(C(N)=O)C(=O)[C@@]2(O)C(O)=C3C(=O)c4c(O)cnc(Cl)c4C[C@H]3C[C@@H]12.Cl | broth dilution | ATCC13047 | 8 µg/mL |
| CN(C)[C@@H]1C(O)=C(C(N)=O)C(=O)[C@@]2(O)C(O)=C3C(=O)c4c(cc5ccc(CN6CC(F)(F)C6)cc5c4O)C[C@H]3C[C@@H]12 | broth dilution | ATCC13047 | 32 µg/mL |
| Cc1nc(Cl)c2c(c1O)C(=O)C1=C(O)[C@]3(O)C(=O)C(C(N)=O)=C(O)[C@@H](N(C)C)[C@@H]3C[C@@H]1C2.Cl | broth dilution | ATCC13047 | 32 µg/mL |
| CN(C)CCOc1c2c(c(O)c3cc(CN4CCC4)ccc13)C(=O)C1=C(O)[C@]3(O)C(=O)C(C(N)=O)=C(O)[C@@H](N(C)C)[C@@H]3C[C@@H]1C2 | broth dilution | ATCC13047 | > 32 µg/mL |
| CC(C)CNc1nc(Cl)c2c(c1O)C(=O)C1=C(O)[C@]3(O)C(=O)C(C(N)=O)=C(O)[C@@H](N(C)C)[C@@H]3C[C@@H]1C2.Cl.Cl.Cl | broth dilution | ATCC13047 | > 32 µg/mL |
| Cc1c(CN(C)C(=O)/C=C/c2cnc3c(c2)CC(CCN)C(=O)N3)oc2ccccc12.Cl (centres unmarked) | broth dilution | BAA2341 | 16 µg/mL |
